High-throughput results deposited in PubChem by several laboratories.
An excerpt weighted towards active compounds, which were near 2.2% of everything screened.
BaF3 tox: parental Ba/F3 cell viability inhibition, counter-screen for JAK2V617F inhibitor project, murine pro-B, CellTiter-Glo luminescence. hit rate 1.1% among 220,000. inhibition, % at 5.6 µM. CellTiter-Glo ATP luminescence. AID 1486, 2009;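 active = inhibition above a per-campaign cutoff, the mean inhibition of all tested compounds plus 3 SD, cut at about 27% in these data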;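 also: 0% = DMSO wells and 100% = JAK Inhibitor I control wells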
APP transl inh: inhibitors of APP translation via 5'UTR reporter, primary screen, APP 5'UTR luciferase, SH-SY5Y cells; SH-SY5Y APP 5'UTR-luciferase reporter, luminescence; inhibition, % at 2 µM; hit rate 0.82% among 190,000; AID 1285, 2008;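 active = inhibition above a set limit, derived from the sample mean plus 3 SD, cut at about 45% in these data; inconclusive = one replicate passes the limit while the other fails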
MT stabilizer: microtubule stabilizers in HeLa cells, primary screen, imaging, high-content imaging | hit rate 0.83% among 200,000 | HeLa tubulin immunostaining HCS, 24 h; share of cells brighter than vehicle mean+2SD | AID 2205, 2009 | % tubulin-high responders, % at 10 µM;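 active = plate Z-score above 3 for both tubulin-high and condensed-nucleus cell shares, with cell loss under 80%, at 10 µM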;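 also: anti alpha tubulin signal scored within the nucleus-defined area of each cell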
bCat nuc transl: modulators of beta-catenin nuclear translocation, primary screen, imaging, HeLa cells, immunofluorescence, high-content; nuclear translocation activity, % at 5 µM; hit rate 0.3% among 190,000;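 active = nuclear translocation activity above 50% at 5 µM, with a well cell count of 50 or more; inconclusive = wells under 50 cells across six images, flagged as toxic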;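 also: per-cell ratio of nuclear to cytoplasmic median beta-catenin stain intensity; plate controls were DMSO negative control for no effect and GSK-3 inhibitor IX positive control for full effect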
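test system = HeLa cells, endogenous beta-catenin | dosing = single 5 µM dose plus 0.02–20 µM confirmation series | times = compound treatment 24 h, 37°C, 5% CO2 | technique = beta-catenin immunofluorescence imaging with DAPI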
Ba/F3 V617F tox: reduced viability of JAK2V617F-dependent Ba/F3 cells, primary screen, JAK2V617F inhibitor project, cell-based, Ba/F3 EpoR-JAK2V617F, luminescence | ATP luminescence | inhibition, % at 5.6 µM | hit rate 1.1% among 220,000 | AID 1446, 2008;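 active = inhibition above the campaign mean plus 3 SD over all tested compounds, cut at about 24% in these data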;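 also: cytokine-independent growth of Ba/F3 cells driven by EpoR plus mutant JAK2; 0% = DMSO-treated cells and 100% = JAK inhibitor I control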
IEC-6 tox: cytotoxicity in IEC-6 intestinal epithelial cells, primary screen, cytotoxicity control for KLF5 inhibitor project, cell-based, luminescence | inhibition, % at 5 µM | hit rate 0.78% among 290,000 | IEC-6 cytotoxicity, luminescence viability;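 also: 0% = plate median of test compound wells and 100% = cytotoxic reference compound wells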
BaF3 parental 2: parental Ba/F3 cell viability inhibition, counter-screen for JAK2V617F inhibitor project, murine pro-B, CellTiter-Glo luminescence. shares compounds with Ba/F3 V617F tox. cells kept alive by added IL-3. inhibition, % at 5.6 µM. hit rate 31% among 580. AID 1520, 2009;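 active = cell growth inhibition above the hit limit set in the earlier mutant JAK2 cell screen, cut at about 27% in these data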;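 also: plate controls were DMSO-treated cells for no effect and JAK Inhibitor I control wells for full effect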
JAK2V617F confrm: viability loss in Ba/F3 EpoR-JAK2V617F cells, confirmation, JAK2V617F inhibitor project, cell-based, luminescence, triplicate; shares compounds with Ba/F3 V617F tox; CellTiter-Glo luminescence; inhibition, % at 5.6 µM; hit rate 66% among 580; AID 1521, 2009;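 active = mean inhibition above the hit cutoff derived in the earlier primary screen, cut at about 25% in these data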;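 also: 0% = DMSO-treated cells and 100% = JAK inhibitor I control wells; higher means lower luminescence from reduced cell ATP and viability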
IEC-6 cytotox cf: cytotoxic compounds in IEC-6 epithelial cells, confirmation, cytotoxicity control, cell-based, luminescence. inhibition, % at 5 µM. IEC-6 rat intestinal epithelial viability. shares compounds with IEC-6 tox. hit rate 63% among 1,900;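 also: 0% = vehicle and 100% = reference cytotoxic drug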
* marks the source's active call; other numbers are inactive results. Rule as the data show it, unless noted: active = inhibition above about 22%; inactive = the rest.

`C=C(C)CSc1nc2sc3c(c2c(=O)n1-c1ccc(C)cc1)CCN(C)C3` gave IEC-6 tox -1.
O=C(C=C=Nc1ccccc1)C(=O)N=C=Cc1ccccc1 was read as BaF3 tox 19, bCat nuc transl -1, Ba/F3 V617F tox 68*, IEC-6 tox 5, BaF3 parental 2 5 and JAK2V617F confrm 79*.
For O=C(Nc1ccc(Cl)cc1)Nc1ccon1 the results were IEC-6 tox 29* and IEC-6 cytotox cf 9.
Screening O=C(c1ccco1)c1coc2c1cc(O)c1ccccc12 returned BaF3 tox -1, APP transl inh -60, MT stabilizer 4, bCat nuc transl 1, Ba/F3 V617F tox -1, IEC-6 tox 25* and IEC-6 cytotox cf 6.
CC1Nc2ccccc2C(=O)N1NC(=O)c1ccc(Br)cc1 (centres undefined) was read as BaF3 tox 3, APP transl inh -2, MT stabilizer 3, bCat nuc transl -1, Ba/F3 V617F tox 0 and IEC-6 tox 2.
CCOc1cc(C(=S)N2CCCC2)ccc1OCC(=O)Nc1c(C)cc(C)cc1C was read as BaF3 tox 7, MT stabilizer 0, bCat nuc transl -1, Ba/F3 V617F tox 2 and IEC-6 tox -3.
CC(=O)C1=C(O)CC(C)(C)CC1=NCCc1nc2ccccc2[nH]1 was read as BaF3 tox 3, APP transl inh 3, MT stabilizer 4, bCat nuc transl 1, Ba/F3 V617F tox 102*, IEC-6 tox 4, BaF3 parental 2 -3 and JAK2V617F confrm 3.
COc1cccc(N2CC(O)=C(c3nc4ccccc4s3)C2=N)c1 was read as BaF3 tox 81*, APP transl inh 88*, bCat nuc transl 4, Ba/F3 V617F tox 76*, IEC-6 tox 79* and IEC-6 cytotox cf 57*.
For CCc1ccc(/C=N/NC(=O)c2cc(C3CC3)nc3ccccc23)s1 the results were BaF3 tox 22, APP transl inh 44, MT stabilizer 41*, Ba/F3 V617F tox 42*, IEC-6 tox 34*, BaF3 parental 2 63*, JAK2V617F confrm 95* and IEC-6 cytotox cf 54*.
For [O-][n+]1c2ccccc2[n+]([O-])c2cc(O)ccc21 the results were IEC-6 tox -6.
`COc1ccc(/C=C/C(=O)c2cc(F)ccc2OC(=O)c2ccccc2C)cc1OC` gave BaF3 tox 2, APP transl inh 97*, MT stabilizer 9, bCat nuc transl 40, Ba/F3 V617F tox 39*, IEC-6 tox 88*, BaF3 parental 2 29* and JAK2V617F confrm 97*.
COc1ccc(-c2[nH]ncc2CN2CCC(O)(c3ccc(Cl)cc3)CC2)cc1 was read as BaF3 tox 11, bCat nuc transl -5, Ba/F3 V617F tox 41*, IEC-6 tox 34*, BaF3 parental 2 34*, JAK2V617F confrm 41* and IEC-6 cytotox cf 23*.
`O=C(CC1C(=O)NCCN1Cc1ccoc1)NCCCn1ncc2ccccc21` (centres undefined) gave BaF3 tox 0, APP transl inh -12, MT stabilizer 2, bCat nuc transl -2, Ba/F3 V617F tox -2 and IEC-6 tox -5.
`CCOc1cc(C#N)c(NC(=O)c2ccco2)cc1OCC` gave BaF3 tox 15, APP transl inh -12, MT stabilizer 40*, bCat nuc transl 8, Ba/F3 V617F tox 39*, IEC-6 tox 21, BaF3 parental 2 17 and JAK2V617F confrm 24*.
`Cc1ccc(O)c(NC(=O)CSc2ccc(Cl)cc2)c1` gave BaF3 tox 23, APP transl inh -17, MT stabilizer 3, bCat nuc transl 0, Ba/F3 V617F tox 43*, IEC-6 tox 1, BaF3 parental 2 21 and JAK2V617F confrm 71*.
For Cc1ccc(NC2CCCN(C(=O)Cc3nonc3C)C2)cc1C (centres undefined) the results were IEC-6 tox 4.
Screening Cc1ccc(/C=N/NC(=O)c2c(-c3ccccc3)noc2C)c(O)c1 returned IEC-6 tox 26* and IEC-6 cytotox cf 18.
`N#Cc1ncc(-c2ccc3c(c2)OCCOCCOCCOCCOCCO3)nc1C#N` gave BaF3 tox -3, APP transl inh 21, MT stabilizer 2, bCat nuc transl 1, Ba/F3 V617F tox 34*, IEC-6 tox 32*, BaF3 parental 2 -3, JAK2V617F confrm 43* and IEC-6 cytotox cf 12.
Screening C=CCN1C(=O)C(CC(=O)Nc2ccc(OCCC)cc2)N(CCCN2CCN(Cc3ccccc3)CC2)C1=S (centres undefined) returned BaF3 tox 7, APP transl inh -3, MT stabilizer 4, Ba/F3 V617F tox 5 and IEC-6 tox 8.
For COc1ccc2c(c1OC)C(=O)OC2C1c2c(cc3c(c2OC)OCO3)CCN1C (centres undefined) the results were BaF3 tox 4, APP transl inh -8, MT stabilizer 17, bCat nuc transl 0, Ba/F3 V617F tox 0 and IEC-6 tox 0.
For Cc1cc2[nH]c3c(c[n+](C)c4ccccc34)c2cc1C the results were BaF3 tox 4, APP transl inh 83*, MT stabilizer 19, bCat nuc transl inconclusive, Ba/F3 V617F tox 33*, IEC-6 tox 65*, BaF3 parental 2 15, JAK2V617F confrm 92* and IEC-6 cytotox cf 55*.
Screening OC1(c2ccc(Cl)cc2)CCN(Cc2cn[nH]c2-c2ccc(F)cc2)CC1 returned BaF3 tox 3, bCat nuc transl -2, Ba/F3 V617F tox 45*, IEC-6 tox 43*, BaF3 parental 2 18, JAK2V617F confrm 34* and IEC-6 cytotox cf 26*.
COc1cc(C2=NOC(C(=O)NCc3cccnc3)C2)cc(OC)c1OC (centres undefined) was read as IEC-6 tox -2.
c1ccc(CN2CCN(c3ncccn3)CC2)cc1 was read as IEC-6 tox 5.
`COc1ccc(/C=N/NC(=O)c2cccnc2)cc1CN1CCc2cc(OC)c(OC)cc2C1C` (centres undefined) gave BaF3 tox 4, APP transl inh 6, MT stabilizer 3, bCat nuc transl 1, Ba/F3 V617F tox -2 and IEC-6 tox 6.
For C=CCN(C(=O)CCC(=O)Nc1cc(C)on1)C(C(=O)NC(C)(C)C)c1ccc(OC)cc1 (centres undefined) the results were IEC-6 tox 13.
CN1CCN(S(=O)(=O)c2cccs2)CC1 was read as BaF3 tox 0, APP transl inh 19, MT stabilizer 1, bCat nuc transl 1, Ba/F3 V617F tox -1 and IEC-6 tox 0.
